What was measured:
[1] = system: HCT-116; test: Antiproliferative activity against human HCT116 cells assessed as reduction in cell viability incubated for 72 hrs by CCK8 assay; type: functional, cell-based; conditions: HCT-116, 72 h
[2] = system: MDA-MB-435; test: Antiproliferative activity against human MDA-MB-435 cells assessed as reduction in cell viability incubated for 72 hrs by CCK8 assay; type: functional, cell-based; conditions: MDA-MB-435, 72 h
[3] = system: A549; test: Antiproliferative activity against human A549 cells assessed as reduction in cell viability incubated for 72 hrs by CCK8 assay; type: functional, cell-based; conditions: A549, 72 h
[4] = Aqueous solubility of compound at pH 7.4; type: physicochemical
[5] = system: HCT-116; test: Antitumor activity against human HCT116 cells xenografted in mouse assessed as reduction in tumor growth at 16 mg/kg, ip qd for 21 days administration starting from 10 days after tumor cell implantation measured every 2 or 4 days till the end of the treatment period relative to control; type: functional; conditions: HCT-116, ip, read-out: TGI
Summary of the method: (§1)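 HCT116 xenografts in nude mice; intraperitoneal dosing on 21 consecutive days; tumour growth inhibition (TGI) versus untreated control, with body weight recorded. n = 6 mice per group; mean ± SEM; significance by Student's t test versus control.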

[6] = Toxicity in mouse xenografted with human HCT116 cells assessed as reduction in body weight at 16 mg/kg, ip qd for 21 days administration starting from 10 days after tumor cell implantation measured every 2 or 4 days till the end of the treatment period; type: organism-based; conditions: in vivo
Summary of the method: (§2)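 Nude mice bearing HCT116 xenografts were given intraperitoneal doses on 21 consecutive days, with n = 6 per group including an untreated control group. Body weight was recorded to assess toxicity. Data are mean ± SEM, compared with the control group by Student's t test.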

[7] = Toxicity in mouse xenografted with human HCT116 cells assessed as reduction in body weight at 0.5 mg/kg, ip qd for 21 days administration starting from 10 days after tumor cell implantation measured every 2 or 4 days till the end of the treatment period; type: organism-based; conditions: in vivo; summary of the method: as §2
[8] = system: HCT-116; test: Antitumor activity against human HCT116 cells xenografted in mouse assessed as reduction in tumor growth at 0.5 mg/kg, ip qd for 21 days administration starting from 10 days after tumor cell implantation measured every 2 or 4 days till the end of the treatment period relative to control; type: functional; conditions: HCT-116, ip, read-out: TGI; summary of the method: as §1

| IC50 [1] | IC50 [2] | IC50 [3] | solubility [4] | Compound | inhibition in vivo at 16 mg/kg [5] | Activity [6] | Activity [7] | inhibition in vivo at 0.5 mg/kg [8] |
| --- | --- | --- | --- | --- | --- | --- | --- | --- |
| 87.2 µM | > 200 µM | > 200 µM | 850 µg/mL | COc1ccc2c(c1)cc1n2CCn2c-1[n+](C)c1ccc(F)cc1c2=O | 66.6% | Non-Toxic | – | – |
| – | – | – | – | CC[C@@]1(O)C(=O)OCc2c1cc1n(c2=O)Cc2cc3c(CN(C)C)c(O)ccc3nc2-1 [TOPOTECAN] | – | – | Toxic | 68.5% |
